In ChEMBL document CHEMBL3286203, “Reactive oxygen species (ROS) inducible DNA cross-linking agents and their effect on cancer cells and normal lymphocytes” (J Med Chem, 2014):
Calls of active or inactive are those of the source. The rule behind the calls is not given here.

Assays:
[1] = tested on: MDA-MB-231; assay: Cytotoxicity against human MDA-MB-231 cells after 48 hrs by SRB assay; type: functional; settings: MDA-MB-231, 48 h
How it was run: (§1)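 GI50 from the NCI Developmental Therapeutics Program in vitro human tumor cell screen. Cell lines were maintained in RPMI 1640 with 5% fetal bovine serum and 2 mM L-glutamine. They were seeded at 5000–40 000 cells/well, depending on each line's doubling time, then exposed to drug for 48 h at 37 °C, 5% CO2.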

[2] = tested on: PC-3; assay: Cytotoxicity against human PC3 cells after 48 hrs by SRB assay; type: functional; settings: PC-3, 48 h; how it was run: as §1
[3] = tested on: MDA-MB-468; assay: Cytotoxicity against human MDA-MB-468 cells after 48 hrs by SRB assay; type: functional; settings: MDA-MB-468, 48 h; how it was run: as §1
[4] = tested on: CCRF-CEM; assay: Cytotoxicity against human CCRF-CEM cells assessed as growth inhibition at 10 uM after 48 hrs by SRB assay; type: functional, cell-based
How it was run: (§2)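 NCI DTP 60-cell-line screen run at the NCI. Cells were grown in RPMI 1640 with 5% FBS and 2 mM L-glutamine. They were seeded at 5000–40 000 cells/well depending on doubling time and grown in two plates per line. Each was exposed to a single 10 μM dose for 48 h at 37 °C, 5% CO2, 95% air, 100% humidity. Read-out was percent growth.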

[5] = Induction of [32P]-labeled 49-mer oligonucleotide duplex DNA 12 with GNC sequence at terminus (unknown origin) interstrand cross-linking at 1 mM after 16 hrs by PAGE
How it was run: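 32P-labelled 12a (1.0 μM) annealed with 1.5 equiv of 12b in 10 mM potassium phosphate pH 7 / 100 mM NaCl (65 °C for 3 min, then slow cooling). Duplex incubated with compound (final 1 μM–5 mM), with or without H2O2, in NaCl and potassium phosphate pH 8 at room temperature for 16 h. Quenched in formamide; 20% denaturing PAGE.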

[6] = tested on: NCI-H322M; assay: Cytotoxicity against human NCI-H322M cells assessed as growth inhibition at 10 uM after 48 hrs by SRB assay; type: functional, cell-based
How it was run: (§3)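 Single-dose screen run by the NCI Developmental Therapeutics Program (NCI-60). Cells were grown in RPMI 1640 with 5% fetal bovine serum and 2 mM L-glutamine. They were plated at 5000–40 000 cells/well, depending on doubling time. Each line was run in two plates and exposed to 10 μM drug for 48 h at 37 °C, 5% CO2, 100% humidity. Read-out was growth percent.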

[7] = tested on: SF-539; assay: Cytotoxicity against human SF539 cells assessed as growth inhibition at 10 uM after 48 hrs by SRB assay; type: functional, cell-based; how it was run: as §3
[8] = tested on: HCT-15; assay: Cytotoxicity against human HCT15 cells assessed as growth inhibition at 10 uM after 48 hrs by SRB assay; type: functional, cell-based; how it was run: as §2
[9] = tested on: A549; assay: Cytotoxicity against human A549 cells after 48 hrs by SRB assay; type: functional; settings: A549, 48 h
How it was run: (§4)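 GI50 was determined in the NCI Developmental Therapeutics Program in vitro 60-line cancer screen. Tumour lines were maintained in RPMI 1640 containing 5% FBS and 2 mM L-glutamine. Cells were inoculated at 5000–40 000 cells/well according to each line's doubling time before drug exposure.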

[10] = tested on: IGROV-1; assay: Cytotoxicity against human IGROV1 cells after 48 hrs by SRB assay; type: functional; settings: IGROV-1, 48 h; how it was run: as §4
[11] = tested on: BT-549; assay: Cytotoxicity against human BT549 cells after 48 hrs by SRB assay; type: functional; settings: BT-549, 48 h; how it was run: as §4
[12] = tested on: RXF 393; assay: Cytotoxicity against human RXF393 cells assessed as growth inhibition at 10 uM after 48 hrs by SRB assay; type: functional, cell-based; how it was run: as §3
[13] = tested on: SF-268; assay: Cytotoxicity against human SF268 cells assessed as growth inhibition at 10 uM after 48 hrs by SRB assay; type: functional, cell-based; how it was run: as §3
[14] = tested on: ACHN; assay: Cytotoxicity against human ACHN cells assessed as growth inhibition at 10 uM after 48 hrs by SRB assay; type: functional, cell-based; how it was run: as §2
[15] = tested on: MDA-MB-468; assay: Cytotoxicity against human MDA-MB-468 cells assessed as growth inhibition at 10 uM after 48 hrs by SRB assay; type: functional, cell-based; how it was run: as §3
[16] = Cytotoxicity against human OVCAR8 cells after 48 hrs by SRB assay; type: functional; settings: OVCAR-8, 48 h; how it was run: as §1
[17] = tested on: T47D; assay: Cytotoxicity against human T47D cells assessed as growth inhibition at 10 uM after 48 hrs by SRB assay; type: functional, cell-based
How it was run: (§5)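 NCI-60 DTP human tumour line screen. Cells grown in RPMI 1640 with 5% fetal bovine serum and 2 mM L-glutamine, plated at 5000–40 000 cells/well according to doubling time. Single dose of 10 μM for 48 h at 37 °C, 5% CO2, 95% air, 100% humidity, two plates per line. Read-out is growth percent.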

[18] = tested on: LOX IMVI; assay: Cytotoxicity against human LOXIMVI cells assessed as growth inhibition at 10 uM after 48 hrs by SRB assay; type: functional, cell-based; how it was run: as §2
[19] = tested on: UO-31; assay: Cytotoxicity against human UO31 cells assessed as growth inhibition at 10 uM after 48 hrs by SRB assay; type: functional, cell-based; how it was run: as §5
[20] = Cytotoxicity against human HCT15 cells after 48 hrs by SRB assay; type: functional; settings: HCT-15, 48 h; how it was run: as §4
[21] = tested on: SK-MEL-28; assay: Cytotoxicity against human SK-MEL-28 cells assessed as growth inhibition at 10 uM after 48 hrs by SRB assay; type: functional, cell-based; how it was run: as §3
[22] = tested on: MDA-MB-231; assay: Cytotoxicity against human MDA-MB-231 cells assessed as growth inhibition at 10 uM after 48 hrs by SRB assay; type: functional, cell-based; how it was run: as §3
[23] = tested on: TK-10; assay: Cytotoxicity against human TK10 cells assessed as growth inhibition at 10 uM after 48 hrs by SRB assay; type: functional, cell-based; how it was run: as §5
[24] = tested on: DU-145; assay: Cytotoxicity against human DU145 cells assessed as growth inhibition at 10 uM after 48 hrs by SRB assay; type: functional, cell-based; how it was run: as §2
[25] = tested on: K562; assay: Cytotoxicity against human K562 cells assessed as growth inhibition at 10 uM after 48 hrs by SRB assay; type: functional, cell-based; how it was run: as §2
[26] = tested on: NCI-H460; assay: Cytotoxicity against human NCI-H460 cells after 48 hrs by SRB assay; type: functional; settings: NCI-H460, 48 h; how it was run: as §1
[27] = tested on: SK-MEL-2; assay: Cytotoxicity against human SK-MEL-2 cells assessed as growth inhibition at 10 uM after 48 hrs by SRB assay; type: functional, cell-based; how it was run: as §3
[28] = tested on: SR; assay: Cytotoxicity against human SR cells assessed as growth inhibition at 10 uM after 48 hrs by SRB assay; type: functional, cell-based; how it was run: as §5
[29] = tested on: SF-539; assay: Cytotoxicity against human SF539 cells after 48 hrs by SRB assay; type: functional; settings: SF-539, 48 h; how it was run: as §1
[30] = tested on: MOLT-4; assay: Cytotoxicity against human MOLT4 cells assessed as growth inhibition at 10 uM after 48 hrs by SRB assay; type: functional, cell-based; how it was run: as §3
[31] = tested on: IGROV-1; assay: Cytotoxicity against human IGROV1 cells assessed as growth inhibition at 10 uM after 48 hrs by SRB assay; type: functional, cell-based; how it was run: as §2
[32] = tested on: HOP-92; assay: Cytotoxicity against human HOP92 cells assessed as growth inhibition at 10 uM after 48 hrs by SRB assay; type: functional, cell-based; how it was run: as §2
[33] = tested on: A549; assay: Cytotoxicity against human A549 cells assessed as growth inhibition at 10 uM after 48 hrs by SRB assay; type: functional, cell-based; how it was run: as §2
[34] = tested on: 786-0; assay: Cytotoxicity against human 786-0 cells assessed as growth inhibition at 10 uM after 48 hrs by SRB assay; type: functional, cell-based; how it was run: as §2
[35] = tested on: NCI-H226; assay: Cytotoxicity against human NCI-H226 cells assessed as growth inhibition at 10 uM after 48 hrs by SRB assay; type: functional, cell-based; how it was run: as §3

| Compound | GI50 [1] [µM] | GI50 [2] [µM] | GI50 [3] [µM] | growth inhibition (GI) [4] | Activity [5] | growth inhibition (GI) [6] | growth inhibition (GI) [7] | growth inhibition (GI) [8] | GI50 [9] [µM] | GI50 [10] [µM] | GI50 [11] [µM] | growth inhibition (GI) [12] | growth inhibition (GI) [13] | growth inhibition (GI) [14] | growth inhibition (GI) [15] | GI50 [16] [µM] | growth inhibition (GI) [17] | growth inhibition (GI) [18] | growth inhibition (GI) [19] | GI50 [20] [µM] | other results |
| --- | --- | --- | --- | --- | --- | --- | --- | --- | --- | --- | --- | --- | --- | --- | --- | --- | --- | --- | --- | --- | --- |
| CC1(C)OB(c2ccc(N(CCCl)CCBr)cc2)OC1(C)C | 22.8 | 17.7 | 1.49 | Active | inactive | Active | Active | Active | 4.88 | 19.1 | 12.1 | Active | Active | Active | Active | 11.9 | Active | Active | Active | 17.1 | growth inhibition (GI) [21]: Active; growth inhibition (GI) [22]: Active; growth inhibition (GI) [23]: Active; growth inhibition (GI) [24]: Active; growth inhibition (GI) [25]: Active; GI50 [26]: 0.42 µM; growth inhibition (GI) [27]: Active; growth inhibition (GI) [28]: Active; GI50 [29]: 6.37 µM; growth inhibition (GI) [30]: Active; growth inhibition (GI) [31]: Active; growth inhibition (GI) [32]: Active; growth inhibition (GI) [33]: Active; growth inhibition (GI) [34]: Active; growth inhibition (GI) [35]: Active |
| CC1(C)OB(c2ccc(N(CCCl)CCOS(C)(=O)=O)cc2)OC1(C)C | 22.1 | 15.1 | 1.07 | Active | inactive | Active | Active | Active | 4.98 | 13.6 | 12 | Active | Active | Active | Active | 8.2 | Active | Active | Active | 13.5 | growth inhibition (GI) [21]: Active; growth inhibition (GI) [22]: Active; growth inhibition (GI) [23]: Active; growth inhibition (GI) [24]: Active; growth inhibition (GI) [25]: Active; GI50 [26]: 0.49 µM; growth inhibition (GI) [27]: Active; growth inhibition (GI) [28]: Active; GI50 [29]: 4.83 µM; growth inhibition (GI) [30]: Active; growth inhibition (GI) [31]: Active; growth inhibition (GI) [32]: Active; growth inhibition (GI) [33]: Active; growth inhibition (GI) [34]: Active; growth inhibition (GI) [35]: Active |
